In ChEMBL document CHEMBL1147053, “HIV protease inhibitors block the zinc metalloproteinase ZMPSTE24 and lead to an accumulation of prelamin A in cells” (Proc Natl Acad Sci U S A, 2007):
pIC50: −log10 of the molar value. Calls of active or inactive are those of the source. The calls are words filed in the database; no cut-off is given here.

Columns and labels:
Fibroblast [1] = experiment: Effect on HDJ2 farnesylation in mouse fibroblast cells at 20 uM after 24 hrs by Western blot; assay type: functional, cell-based
Method in brief: (§1)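 Wild-type fibroblasts exposed 24 h to drug (20 μM) or DMSO vehicle, with GGTI-298 (15 μM) and FTI (5 μM) run alongside. Isoprenylation was judged by band mobility on Western blots. HDJ-2 extracts were resolved on 15% acrylamide/0.08% bisacrylamide SDS/PAGE; Rap1A was probed with anti-Rap1A and anti-Rap1 antibodies.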

Fibroblast [2] = experiment: Effect on Rap1A isoprenylation in mouse fibroblast cells at 20 uM after 24 hrs by Western blot; assay type: functional, cell-based; method in brief: as §1
[3] = Inhibition of farnesyl transferase
Method in brief: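 FTase (50 ng) was incubated with 500 nM [³H]FPP and 1 μM recombinant H-Ras substrate for 10 min at 30°C, with or without drug. Protein was precipitated and glass-fibre filtered, and incorporated radiolabelled isoprenoid was counted by scintillation. Values are the mean of triplicate determinations.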

[4] = target: Protein-S-isoprenylcysteine O-methyltransferase (Homo sapiens) (UniProt O60725); experiment: Inhibition of human ICMT expressed in yeast assessed as methylation of N-acetyl-farnesylcysteine
[5] = target: T1, CAAX prenyl protease 2 (Mus musculus) (UniProt P57791); experiment: Inhibition of mouse RCE1 expressed in delta ste24 delta rce1 yeast
T1 sequence (whole entry): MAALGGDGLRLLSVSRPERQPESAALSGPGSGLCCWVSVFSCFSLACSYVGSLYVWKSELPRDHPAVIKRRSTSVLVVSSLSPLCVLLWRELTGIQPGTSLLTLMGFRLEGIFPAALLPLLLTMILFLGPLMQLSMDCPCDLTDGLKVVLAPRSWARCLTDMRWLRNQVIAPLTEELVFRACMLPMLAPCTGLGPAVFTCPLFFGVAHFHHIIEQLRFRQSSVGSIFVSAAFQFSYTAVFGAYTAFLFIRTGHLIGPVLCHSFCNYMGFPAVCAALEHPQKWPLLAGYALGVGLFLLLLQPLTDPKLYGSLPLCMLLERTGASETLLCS
Method in brief: (§2)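 Coupled endoproteolysis/methylation assay. Δste24Δrce1 yeast membranes overexpressing mouse ZMPSTE24 or RCE1 (5 μg) plus CH2733 Ste14p membranes (8 μg) were incubated with farnesylated 15-mer a-factor peptide (5 μM for ZMPSTE24, 25 μM for RCE1) and 20 μM [¹⁴C]SAM in 100 mM Tris·HCl pH 7.5 for 30 min at 30°C. Reactions were stopped with NaOH/SDS, and base-releasable [¹⁴C]methanol was measured by vapor diffusion. IC50 values were fitted.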

[6] = target: T2, CAAX prenyl protease 1 homolog (Mus musculus, UniProt Q80W54); experiment: Inhibition of mouse ZMPSTE24 expressed n delta ste24 delta rce1 yeast; method in brief: as §2
T2 sequence (Q80W54 whole entry): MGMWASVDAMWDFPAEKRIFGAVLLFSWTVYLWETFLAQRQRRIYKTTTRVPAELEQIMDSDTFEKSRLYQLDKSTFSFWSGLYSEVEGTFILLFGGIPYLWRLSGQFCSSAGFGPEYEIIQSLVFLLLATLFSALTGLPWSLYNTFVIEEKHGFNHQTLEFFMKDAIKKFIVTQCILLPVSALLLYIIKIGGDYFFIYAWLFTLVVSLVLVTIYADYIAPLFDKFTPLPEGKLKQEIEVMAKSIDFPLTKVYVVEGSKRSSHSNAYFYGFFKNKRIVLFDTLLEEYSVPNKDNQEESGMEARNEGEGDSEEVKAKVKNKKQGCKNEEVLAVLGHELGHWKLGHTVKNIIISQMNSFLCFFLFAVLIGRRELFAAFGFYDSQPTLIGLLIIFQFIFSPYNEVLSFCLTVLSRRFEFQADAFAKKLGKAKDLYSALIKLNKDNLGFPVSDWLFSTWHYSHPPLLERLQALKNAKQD

Fibroblast [7] = experiment: Effect on change in ZMPSTE24 mRNA expression level in mouse fibroblasts at 20 uM after 10 days by PCR; assay type: functional, cell-based
Fibroblast [8] = experiment: Effect on change in ZMPSTE24 protein level in mouse fibroblasts at 20 uM after 10 days by Western blot; assay type: functional, cell-based
[9] = Toxicity in RCE1 deficient mouse fibroblast cells assessed as accumulation of prelamin A at 20 uM after 24 hrs by Western blot; assay type: cell-based
Method in brief: (§3)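 Rce1−/− or Icmt−/− mouse embryonic fibroblasts were treated 24 h with drug (20 μM) or DMSO, with FTI (5 μM) as a comparator. Extracts were run on 4–12% Bis-Tris gels and Western blotted for lamin A/C and prelamin A, using antiserum "b", which recognises both farnesylated and nonfarnesylated forms.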

[10] = Toxicity in human AG08470 cells assessed as accumulation of prelamin A at 20 uM after 10 days by Western blot; assay type: cell-based; conditions: 240 h
Method in brief: (§4)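 WT human fibroblasts were cultured in MEM or DMEM with 10% FBS at 37°C, 5% CO₂, then treated 10 days with drug (20 μM), FTI (5 μM) or DMSO. Western blots were probed for lamin A/C, prelamin A antisera "a" (nonfarnesylated only) and "b", and actin. Prelamin A was quantified by image analysis relative to lamin C and to mature lamin A.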

[11] = Toxicity in human AG07095 cells assessed as accumulation of prelamin A at 20 uM after 10 days by Western blot; assay type: cell-based; conditions: 240 h; method in brief: as §4
[12] = Toxicity in mouse fibroblast cells assessed as accumulation of prelamin A at 20 uM after 48 hrs by Western blot; assay type: cell-based
Method in brief: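 Mouse fibroblasts were exposed 48 h to drug (20 μM), FTI (5 μM) or DMSO. Prelamin A was detected on Western blots of cell extracts.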

[13] = Toxicity in ICMT deficient mouse fibroblast cells assessed as accumulation of prelamin A at 20 uM after 24 hrs by Western blot; assay type: cell-based; method in brief: as §3
[14] = Toxicity in mouse fibroblast cells assessed as accumulation of prelamin A at 20 uM after 10 days by Western blot; assay type: cell-based; conditions: 240 h
Method in brief: (§5)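 WT mouse fibroblasts were treated 10 days with drug (NVP at 200 and 400 μM; STV at 20 and 40 μM; LPV at 20 μM) or DMSO vehicle. Prelamin A accumulation was assessed on Western blots of cell extracts.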

HeLa = experiment: Toxicity in human HeLa cells transfected with GFP-prelamin A construct assessed as accumulation of uncleaved protein at 20 uM by Western blot; assay type: cell-based
Method in brief: (§6)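 Cells were transiently transfected at 80% confluency with a GFP fused to the C-terminal 118 aa of prelamin A. Four hours later, the medium was changed to MEM/10% FBS and drug was added for 18 h (overnight). Uncleaved and cleaved fusion protein were resolved on Western blots probed with anti-GFP and anti-prelamin A antibodies.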

HEK293 [15] = experiment: Toxicity in HEK293 cells transfected with GFP-prelamin A construct assessed as accumulation of uncleaved protein at 20 uM by Western blot; assay type: cell-based; conditions: human, hek293, 20 µM; method in brief: as §6
[16] = Toxicity in mouse fibroblast cells assessed as accumulation of prelamin A at 40 uM after 10 days by Western blot; assay type: cell-based; conditions: 240 h; method in brief: as §5
HEK293 [17] = experiment: Toxicity in HEK293 cells transfected with GFP-prelamin A construct assessed as accumulation of uncleaved protein by Western blot; conditions: human
[18] = Toxicity in mouse fibroblast cells assessed as accumulation of prelamin A at 200 uM after 10 days by Western blot; assay type: cell-based; conditions: 240 h
Method in brief: (§7)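 Wild-type mouse fibroblasts were grown at 37 °C in 5% CO₂ in MEM or DMEM with 10% FBS, 2 mM L-glutamine and vitamin/amino acid supplements. Cells were exposed for 10 days to drug (200 mM DMSO stock) or DMSO vehicle. Extracts were run on 4–12% Bis-Tris gels and immunoblotted for lamin A/C, prelamin A (antiserum "b", 1:4,000) and actin.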

[19] = Toxicity in mouse fibroblast cells assessed as accumulation of prelamin A at 400 uM after 10 days by Western blot; assay type: cell-based; conditions: 240 h; method in brief: as §7

Protein-S-isoprenylcysteine O-methyltransferase (Homo sapiens), sequence (O60725 whole entry): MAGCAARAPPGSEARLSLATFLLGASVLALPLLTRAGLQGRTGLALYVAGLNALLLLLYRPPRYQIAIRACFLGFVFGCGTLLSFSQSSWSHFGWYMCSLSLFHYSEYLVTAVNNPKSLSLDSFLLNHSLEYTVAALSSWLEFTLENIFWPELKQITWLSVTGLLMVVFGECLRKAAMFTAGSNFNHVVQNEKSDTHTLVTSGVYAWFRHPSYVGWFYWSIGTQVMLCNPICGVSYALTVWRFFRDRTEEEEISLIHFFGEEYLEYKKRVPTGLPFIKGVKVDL

Row | Compound | Activity [3] | Activity [5] | pIC50 [6] | Activity [12] | Activity [14] | Activity (HeLa) | other results
1 | Cc1cccc(C)c1OCC(=O)N[C@@H](Cc1ccccc1)[C@@H](O)C[C@H](Cc1ccccc1)NC(=O)[C@H](C(C)C)N1CCCNC1=O [LOPINAVIR] | inactive | inactive | 4.74 | Toxic | Toxic | Toxic | Activity (Fibroblast [1]): inactive; Activity (Fibroblast [2]): inactive; Activity [4]: inactive; Activity (Fibroblast [7]): inactive; Activity (Fibroblast [8]): inactive; Activity [9]: Toxic; Activity [10]: Toxic; Activity [11]: Toxic; Activity [13]: Toxic; Activity (HEK293 [15]): Toxic
2 | COC(=O)N[C@H](C(=O)N[C@@H](Cc1ccccc1)[C@@H](O)CN(Cc1ccc(-c2ccccn2)cc1)NC(=O)[C@@H](NC(=O)OC)C(C)(C)C)C(C)(C)C [ATAZANAVIR] | inactive | – | – | Toxic | – | Toxic | –
3 | Cc1cn([C@H]2C=C[C@@H](CO)O2)c(=O)[nH]c1=O [STAVUDINE] | – | – | – | – | Non-toxic | Non-toxic | Activity [16]: Non-toxic
4 | CCC[C@@]1(CCc2ccccc2)CC(O)=C([C@H](CC)c2cccc(NS(=O)(=O)c3ccc(C(F)(F)F)cn3)c2)C(=O)O1 [TIPRANAVIR] | – | inactive | 5.92 | – | – | – | Activity (HEK293 [17]): Toxic
5 | Cc1ccnc2c1NC(=O)c1cccnc1N2C1CC1 [NEVIRAPINE] | – | – | – | – | – | Non-toxic | Activity [18]: Non-toxic; Activity [19]: Non-toxic
